Measured values: ChEMBL document CHEMBL2010673, “Structure-activity relationship of pyrrole based S-nitrosoglutathione reductase inhibitors: carboxamide modification” (Bioorg Med Chem Lett, 2012)
Each block holds one molecule with its values, some of them ahead of it. Calls of active or inactive are those of the source. Unless noted, the calls are words filed in the database; no cut-off is given here.

Experiments:
[1] = molecular target: Nociceptin receptor (Homo sapiens) (UniProt P41146); assay: Inhibition of NOP receptor at 10 uM by radioligand displacement assay
How it was run: (§1)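 Off-target radioligand binding panel. Test compound at 10 µM. Each assay had at least 6 control wells, with or without vehicle, for soluble compounds. Values are percent inhibition of radioligand binding. ≥50% inhibition was scored as a positive response.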

[2] = molecular target: Beta-1 adrenergic receptor (Homo sapiens) (UniProt P08588); assay: Inhibition of Beta1 adrenergic receptor at 10 uM by radioligand displacement assay; how it was run: as §1
[3] = molecular target: 5-hydroxytryptamine receptor 6 (Homo sapiens) (UniProt P50406); assay: Inhibition of 5HT6 receptor at 10 uM by radioligand displacement assay; how it was run: as §1
[4] = molecular target: B2 bradykinin receptor (Homo sapiens) (UniProt P30411); assay: Inhibition of B2 receptor at 10 uM by radioligand displacement assay; how it was run: as §1
B2 bradykinin receptor (Homo sapiens), sequence (P30411 whole entry): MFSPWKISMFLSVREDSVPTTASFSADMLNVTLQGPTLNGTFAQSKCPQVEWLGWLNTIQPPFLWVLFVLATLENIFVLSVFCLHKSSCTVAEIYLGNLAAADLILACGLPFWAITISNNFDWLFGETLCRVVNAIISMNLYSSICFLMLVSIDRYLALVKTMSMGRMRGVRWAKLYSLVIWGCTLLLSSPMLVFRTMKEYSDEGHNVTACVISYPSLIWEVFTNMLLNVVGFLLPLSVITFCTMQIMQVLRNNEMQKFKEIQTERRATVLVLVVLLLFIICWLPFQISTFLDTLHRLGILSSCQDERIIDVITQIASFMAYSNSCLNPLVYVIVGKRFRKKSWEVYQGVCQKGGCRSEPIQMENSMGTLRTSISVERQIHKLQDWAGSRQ

[5] = molecular target: Sodium-dependent noradrenaline transporter (Homo sapiens) (UniProt P23975); assay: Inhibition of norepinephrine […] at 10 uM by radioligand displacement assay
How it was run: (§2)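 Off-target panel: radioligand binding to each receptor, channel or transporter with test compound at 10 µM; activity reported as percent inhibition of specific binding. At least 6 control wells with or without vehicle per assay. Inhibition of 50% or greater counted as a positive response.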

[6] = molecular target: Substance-K receptor (Homo sapiens) (UniProt P21452); assay: Inhibition of NK2 receptor at 10 uM by radioligand displacement assay; how it was run: as §1
[7] = molecular target: Histamine H1 receptor (Homo sapiens) (UniProt P35367); assay: Inhibition of H1 receptor at 10 uM by radioligand displacement assay; how it was run: as §1
Histamine H1 receptor (Homo sapiens), sequence (P35367 whole entry): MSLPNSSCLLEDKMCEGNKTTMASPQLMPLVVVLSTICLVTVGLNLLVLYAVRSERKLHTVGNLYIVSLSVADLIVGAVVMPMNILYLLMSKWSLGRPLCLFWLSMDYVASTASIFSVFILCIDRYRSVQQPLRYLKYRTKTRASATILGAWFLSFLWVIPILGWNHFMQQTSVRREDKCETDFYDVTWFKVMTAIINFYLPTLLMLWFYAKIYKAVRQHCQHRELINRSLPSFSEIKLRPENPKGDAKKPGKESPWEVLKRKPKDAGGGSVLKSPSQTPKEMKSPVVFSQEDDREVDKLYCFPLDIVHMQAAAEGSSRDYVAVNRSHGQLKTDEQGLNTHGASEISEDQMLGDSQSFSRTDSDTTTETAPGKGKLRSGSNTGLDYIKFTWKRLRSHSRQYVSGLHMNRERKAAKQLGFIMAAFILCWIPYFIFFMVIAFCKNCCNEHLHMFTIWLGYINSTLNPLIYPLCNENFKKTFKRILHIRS

[8] = molecular target: Mu-type opioid receptor (Homo sapiens) (UniProt P35372); assay: Inhibition of Mu opioid receptor at 10 uM by radioligand displacement assay; how it was run: as §1
[9] = molecular target: D(2) dopamine receptor (Homo sapiens) (UniProt P14416); assay: Inhibition of D2S receptor at 10 uM by radioligand displacement assay; how it was run: as §1
D(2) dopamine receptor (Homo sapiens), sequence (P14416 whole entry): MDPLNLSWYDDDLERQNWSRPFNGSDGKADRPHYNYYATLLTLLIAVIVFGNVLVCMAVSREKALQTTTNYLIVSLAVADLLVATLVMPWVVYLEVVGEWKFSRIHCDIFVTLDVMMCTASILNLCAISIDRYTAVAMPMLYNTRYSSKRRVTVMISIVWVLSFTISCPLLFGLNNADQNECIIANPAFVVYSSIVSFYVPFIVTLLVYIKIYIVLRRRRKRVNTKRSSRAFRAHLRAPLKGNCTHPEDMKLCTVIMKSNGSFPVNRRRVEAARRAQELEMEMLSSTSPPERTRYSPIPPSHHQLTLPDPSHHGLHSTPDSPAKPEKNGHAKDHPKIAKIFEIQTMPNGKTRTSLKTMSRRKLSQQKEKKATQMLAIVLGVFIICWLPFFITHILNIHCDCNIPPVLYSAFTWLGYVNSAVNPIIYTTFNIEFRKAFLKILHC

[10] = molecular target: Cannabinoid receptor 1 (Homo sapiens) (UniProt P21554); assay: Inhibition of CB1 receptor at 10 uM by radioligand displacement assay; how it was run: as §1
[11] = molecular target: 5-hydroxytryptamine receptor 1B (Homo sapiens) (UniProt P28222); assay: Inhibition of 5HT1b receptor at 10 uM by radioligand displacement assay; how it was run: as §1
[12] = molecular target: 5-hydroxytryptamine receptor 7 (Homo sapiens) (UniProt P34969); assay: Inhibition of 5HT7 receptor at 10 uM by radioligand displacement assay; how it was run: as §1
[13] = Inhibition of Kv channel at 10 uM by radioligand displacement assay; how it was run: as §1
[14] = Inhibition of chloride channel at 10 uM by radioligand displacement assay; how it was run: as §2
[15] = Inhibition of Smt-tagged S-nitrosoglutathione reductase expressed in Escherichia coli using […] as substrate for 3 mins by spectrophotometric analysis; conditions: read-out: IC50
[16] = molecular target: Kappa-type opioid receptor (Homo sapiens) (UniProt P41145); assay: Inhibition of Kappa opioid receptor at 10 uM by radioligand displacement assay; how it was run: as §1
[17] = molecular target: Adenosine receptor A2a (Homo sapiens) (UniProt P29274); assay: Inhibition of adenosine A2a receptor at 10 uM by radioligand displacement assay; how it was run: as §1
Adenosine receptor A2a (Homo sapiens), sequence (P29274 whole entry): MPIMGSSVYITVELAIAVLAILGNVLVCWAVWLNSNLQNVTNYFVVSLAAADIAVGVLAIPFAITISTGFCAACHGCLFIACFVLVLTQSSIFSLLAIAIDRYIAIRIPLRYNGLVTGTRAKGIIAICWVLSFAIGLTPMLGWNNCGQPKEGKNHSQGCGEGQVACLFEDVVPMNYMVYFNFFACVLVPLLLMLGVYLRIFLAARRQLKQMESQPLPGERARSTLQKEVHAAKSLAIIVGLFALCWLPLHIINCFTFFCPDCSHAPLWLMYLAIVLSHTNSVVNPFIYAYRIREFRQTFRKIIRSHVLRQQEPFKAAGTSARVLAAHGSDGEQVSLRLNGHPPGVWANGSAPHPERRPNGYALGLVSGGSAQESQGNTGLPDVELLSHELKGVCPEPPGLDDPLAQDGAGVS

[18] = molecular target: Galanin receptor type 2 (Homo sapiens) (UniProt O43603); assay: Inhibition of GAL2 receptor at 10 uM by radioligand displacement assay; how it was run: as §1
[19] = Inhibition of GABA receptor at 10 uM by radioligand displacement assay; how it was run: as §1
[20] = molecular target: Neurotensin receptor type 1 (Homo sapiens) (UniProt P30989); assay: Inhibition of NTS1 receptor at 10 uM by radioligand displacement assay; how it was run: as §1
Neurotensin receptor type 1 (Homo sapiens), sequence (P30989 whole entry): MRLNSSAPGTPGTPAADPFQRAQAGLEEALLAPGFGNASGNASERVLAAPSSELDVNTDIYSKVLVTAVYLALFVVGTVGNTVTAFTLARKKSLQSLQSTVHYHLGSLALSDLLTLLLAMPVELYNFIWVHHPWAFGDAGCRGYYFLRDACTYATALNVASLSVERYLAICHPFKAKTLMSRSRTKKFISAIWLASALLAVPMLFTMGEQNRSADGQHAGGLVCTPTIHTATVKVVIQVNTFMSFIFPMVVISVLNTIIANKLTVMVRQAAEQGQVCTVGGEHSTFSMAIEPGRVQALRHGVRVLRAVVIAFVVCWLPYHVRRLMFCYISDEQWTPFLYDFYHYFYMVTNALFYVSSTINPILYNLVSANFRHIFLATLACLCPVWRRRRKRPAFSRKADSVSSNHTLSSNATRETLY

[21] = molecular target: Neuropeptide Y receptor type 2 (Homo sapiens) (UniProt P49146); assay: Inhibition of Y2 receptor at 10 uM by radioligand displacement assay; how it was run: as §1
[22] = molecular target: Adenosine receptor A3 (Homo sapiens) (UniProt P0DMS8); assay: Inhibition of adenosine A3 receptor at 10 uM by radioligand displacement assay; how it was run: as §2
A549 = assay: Cytotoxicity against human A549 cells after 48 hrs by MTS assay; type: cell-based; conditions: A549, 48 h
[23] = molecular target: 5-hydroxytryptamine receptor 5A (Homo sapiens) (UniProt P47898); assay: Inhibition of 5HT5A receptor at 10 uM by radioligand displacement assay; how it was run: as §1
[24] = molecular target: Beta-2 adrenergic receptor (Homo sapiens) (UniProt P07550); assay: Inhibition of Beta2 adrenergic receptor at 10 uM by radioligand displacement assay; how it was run: as §1
[25] = molecular target: Neuromedin-K receptor (Homo sapiens) (UniProt P29371); assay: Inhibition of NK3 receptor at 10 uM by radioligand displacement assay; how it was run: as §1
Neuromedin-K receptor (Homo sapiens), sequence (P29371 whole entry): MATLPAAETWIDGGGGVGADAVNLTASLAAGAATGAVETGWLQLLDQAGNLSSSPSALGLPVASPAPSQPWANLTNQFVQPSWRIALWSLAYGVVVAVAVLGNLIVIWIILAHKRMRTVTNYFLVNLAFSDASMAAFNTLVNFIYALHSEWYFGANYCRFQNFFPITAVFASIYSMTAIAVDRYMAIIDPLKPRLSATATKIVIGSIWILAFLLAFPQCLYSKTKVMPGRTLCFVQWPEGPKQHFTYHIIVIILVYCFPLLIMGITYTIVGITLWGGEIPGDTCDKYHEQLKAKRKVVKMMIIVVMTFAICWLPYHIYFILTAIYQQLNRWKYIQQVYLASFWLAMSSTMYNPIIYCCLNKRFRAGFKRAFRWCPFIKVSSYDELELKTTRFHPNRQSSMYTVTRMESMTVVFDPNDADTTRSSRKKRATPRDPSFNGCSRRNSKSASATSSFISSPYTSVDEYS

[26] = molecular target: Thromboxane A2 receptor (Homo sapiens) (UniProt P21731); assay: Inhibition of TP receptor at 10 uM by radioligand displacement assay; how it was run: as §1
Thromboxane A2 receptor (Homo sapiens), sequence (P21731 whole entry): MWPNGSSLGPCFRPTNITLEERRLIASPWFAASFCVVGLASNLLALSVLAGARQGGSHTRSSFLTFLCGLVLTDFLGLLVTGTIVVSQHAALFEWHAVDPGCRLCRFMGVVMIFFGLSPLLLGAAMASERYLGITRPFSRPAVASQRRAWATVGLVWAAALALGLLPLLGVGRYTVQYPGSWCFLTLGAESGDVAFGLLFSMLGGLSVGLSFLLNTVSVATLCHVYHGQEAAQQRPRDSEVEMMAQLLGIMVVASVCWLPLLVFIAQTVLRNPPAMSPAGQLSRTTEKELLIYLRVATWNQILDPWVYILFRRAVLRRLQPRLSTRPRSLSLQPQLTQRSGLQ

[27] = molecular target: Cholecystokinin receptor type A (Homo sapiens) (UniProt P32238); assay: Inhibition of CCK1 receptor at 10 uM by radioligand displacement assay; how it was run: as §1
[28] = molecular target: Sodium-dependent serotonin transporter (Homo sapiens) (UniProt P31645); assay: Inhibition of 5HT transporter at 10 uM by radioligand displacement assay; how it was run: as §1
Sodium-dependent serotonin transporter (Homo sapiens), sequence (P31645 whole entry, looked up): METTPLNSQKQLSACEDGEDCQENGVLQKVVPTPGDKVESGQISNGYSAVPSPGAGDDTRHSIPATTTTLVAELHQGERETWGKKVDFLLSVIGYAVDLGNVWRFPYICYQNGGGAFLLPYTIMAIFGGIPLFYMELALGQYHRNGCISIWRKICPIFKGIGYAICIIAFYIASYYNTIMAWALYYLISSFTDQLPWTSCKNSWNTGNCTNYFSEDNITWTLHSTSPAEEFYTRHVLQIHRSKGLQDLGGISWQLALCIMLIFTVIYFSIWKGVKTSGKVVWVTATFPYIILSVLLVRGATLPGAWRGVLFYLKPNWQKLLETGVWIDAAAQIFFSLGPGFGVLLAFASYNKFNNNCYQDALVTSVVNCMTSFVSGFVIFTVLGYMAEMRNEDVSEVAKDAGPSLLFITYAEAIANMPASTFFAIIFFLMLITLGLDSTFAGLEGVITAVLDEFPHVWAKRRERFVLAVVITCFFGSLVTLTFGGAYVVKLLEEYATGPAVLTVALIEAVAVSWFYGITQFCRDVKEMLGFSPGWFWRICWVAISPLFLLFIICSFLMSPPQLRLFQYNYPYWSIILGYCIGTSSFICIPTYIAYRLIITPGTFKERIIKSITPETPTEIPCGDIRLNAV

[29] = molecular target: C-X-C chemokine receptor type 2 (Homo sapiens) (UniProt P25025); assay: Inhibition of CXCR2 receptor at 10 uM by radioligand displacement assay; how it was run: as §1
[30] = molecular target: 5-hydroxytryptamine receptor 2B (Homo sapiens) (UniProt P41595); assay: Inhibition of 5HT2b receptor at 10 uM by radioligand displacement assay; how it was run: as §1
5-hydroxytryptamine receptor 2B (Homo sapiens), sequence (P41595 whole entry): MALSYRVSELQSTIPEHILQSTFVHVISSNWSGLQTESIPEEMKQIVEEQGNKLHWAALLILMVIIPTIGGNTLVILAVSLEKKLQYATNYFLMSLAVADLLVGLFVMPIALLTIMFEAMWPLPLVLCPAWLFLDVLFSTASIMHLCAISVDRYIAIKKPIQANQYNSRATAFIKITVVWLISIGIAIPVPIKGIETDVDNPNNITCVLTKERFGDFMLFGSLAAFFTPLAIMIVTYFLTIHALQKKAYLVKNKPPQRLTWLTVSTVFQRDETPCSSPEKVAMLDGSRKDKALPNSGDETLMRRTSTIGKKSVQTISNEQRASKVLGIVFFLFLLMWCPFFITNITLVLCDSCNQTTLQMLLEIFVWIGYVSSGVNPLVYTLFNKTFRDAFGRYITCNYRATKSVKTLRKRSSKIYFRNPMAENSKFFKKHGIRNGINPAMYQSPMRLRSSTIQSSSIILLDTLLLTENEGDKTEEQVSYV

[31] = Inhibition of L-type calcium channel at 10 uM by radioligand displacement assay; how it was run: as §1
[32] = molecular target: Histamine H2 receptor (Homo sapiens) (UniProt P25021); assay: Inhibition of H2 receptor at 10 uM by radioligand displacement assay; how it was run: as §1
Histamine H2 receptor (Homo sapiens), sequence (P25021 whole entry): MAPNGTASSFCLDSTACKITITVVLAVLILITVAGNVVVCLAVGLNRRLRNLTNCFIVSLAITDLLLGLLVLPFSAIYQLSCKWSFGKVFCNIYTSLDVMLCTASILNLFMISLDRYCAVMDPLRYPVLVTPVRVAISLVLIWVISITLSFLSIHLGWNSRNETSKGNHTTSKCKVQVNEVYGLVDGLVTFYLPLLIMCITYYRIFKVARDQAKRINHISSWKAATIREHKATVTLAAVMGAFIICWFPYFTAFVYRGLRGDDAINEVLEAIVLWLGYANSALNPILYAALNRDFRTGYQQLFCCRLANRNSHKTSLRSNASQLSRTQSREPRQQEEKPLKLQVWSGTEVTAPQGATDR

[33] = Inhibition of sst receptor at 10 uM by radioligand displacement assay; how it was run: as §2
[34] = molecular target: Vasoactive intestinal polypeptide receptor 1 (Homo sapiens) (UniProt P32241); assay: Inhibition of VPAC1 receptor at 10 uM by radioligand displacement assay; how it was run: as §1
[35] = molecular target: Translocator protein (Homo sapiens) (UniProt P30536); assay: Inhibition of Benzodiazepine receptor at 10 uM by radioligand displacement assay; how it was run: as §1
Translocator protein (Homo sapiens), sequence (P30536 whole entry): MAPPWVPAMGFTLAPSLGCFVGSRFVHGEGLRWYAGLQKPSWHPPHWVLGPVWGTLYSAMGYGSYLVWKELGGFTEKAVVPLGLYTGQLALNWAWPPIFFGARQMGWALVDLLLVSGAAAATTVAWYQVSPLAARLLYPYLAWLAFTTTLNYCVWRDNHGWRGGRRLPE

[36] = molecular target: D(1A) dopamine receptor (Homo sapiens) (UniProt P21728); assay: Inhibition of dopamine D1 receptor at 10 uM by radioligand displacement assay; how it was run: as §2
[37] = Inhibition of alpha1 adrenergic receptor at 10 uM by radioligand displacement assay; how it was run: as §2
[38] = Inhibition of Small conductance calcium-activated potassium channel at 10 uM by radioligand displacement assay; how it was run: as §1
[39] = molecular target: C-C chemokine receptor type 1 (Homo sapiens) (UniProt P32246); assay: Inhibition of CCR1 receptor at 10 uM by radioligand displacement assay; how it was run: as §1
[40] = molecular target: Melanocortin receptor 4 (Homo sapiens) (UniProt P32245); assay: Inhibition of MC4 receptor at 10 uM by radioligand displacement assay; how it was run: as §1
Melanocortin receptor 4 (Homo sapiens), sequence (P32245 whole entry): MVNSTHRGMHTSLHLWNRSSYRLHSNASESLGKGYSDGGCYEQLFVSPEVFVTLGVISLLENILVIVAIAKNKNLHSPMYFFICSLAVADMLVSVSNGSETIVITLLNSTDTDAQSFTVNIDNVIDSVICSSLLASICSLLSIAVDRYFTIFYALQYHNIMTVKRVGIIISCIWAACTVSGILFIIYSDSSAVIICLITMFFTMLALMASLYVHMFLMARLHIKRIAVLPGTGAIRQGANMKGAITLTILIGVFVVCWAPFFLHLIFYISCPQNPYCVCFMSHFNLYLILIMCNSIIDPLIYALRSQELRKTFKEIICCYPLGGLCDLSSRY

[41] = molecular target: Muscarinic acetylcholine receptor M3 (Homo sapiens) (UniProt P20309); assay: Inhibition of M3 receptor at 10 uM by radioligand displacement assay; how it was run: as §1

- inhibition [1]: inactive
- inhibition [2]: inactive
- inhibition [3]: inactive
- inhibition [4]: inactive
- inhibition [5]: inactive
- inhibition [6]: inactive
- inhibition [7]: inactive
- inhibition [8]: inactive
- inhibition [9]: inactive
- inhibition [10]: inactive
- inhibition [11]: inactive
- inhibition [12]: inactive
- inhibition [13]: inactive
- inhibition [14]: inactive
- IC50 [15]: 43 nM
- inhibition [16]: inactive
- inhibition [17]: inactive
- inhibition [18]: inactive
- inhibition [19]: inactive
- inhibition [20]: inactive
- inhibition [21]: inactive
- inhibition [22]: inactive
- inhibition [23]: inactive
- inhibition [24]: inactive
- inhibition [25]: inactive
- inhibition [26]: inactive
- inhibition [27]: inactive
- inhibition [28]: inactive
- inhibition [29]: inactive
- inhibition [30]: inactive
- inhibition [31]: inactive
- inhibition [32]: inactive
- inhibition [33]: inactive
- inhibition [34]: inactive
- inhibition [35]: inactive
- inhibition [36]: inactive
- inhibition [37]: inactive
- inhibition [38]: inactive
- inhibition [39]: inactive
- inhibition [40]: inactive
- inhibition [41]: inactive
Structure (SMILES): Cc1cc(NS(C)(=O)=O)ccc1-n1c(CCC(=O)O)ccc1-c1ccc(-n2ccnc2C)s1
- IC50 (A549): > 150000 nM

- inhibition [1]: inactive
- inhibition [2]: inactive
- inhibition [3]: inactive
- inhibition [4]: inactive
- inhibition [5]: inactive
- inhibition [6]: inactive
- inhibition [7]: inactive
- inhibition [8]: inactive
- inhibition [9]: inactive
- inhibition [10]: inactive
- inhibition [11]: inactive
- inhibition [12]: inactive
- inhibition [13]: inactive
- inhibition [14]: inactive
- IC50 [15]: 29 nM
- inhibition [16]: inactive
- inhibition [17]: inactive
- inhibition [18]: inactive
- inhibition [19]: inactive
- inhibition [20]: inactive
- inhibition [21]: inactive
- inhibition [22]: inactive
- inhibition [23]: inactive
- inhibition [24]: inactive
- inhibition [25]: inactive
- inhibition [26]: inactive
- inhibition [27]: inactive
- inhibition [28]: inactive
- inhibition [29]: inactive
- inhibition [30]: inactive
- inhibition [31]: inactive
- inhibition [32]: inactive
- inhibition [33]: inactive
- inhibition [34]: inactive
- inhibition [35]: inactive
- inhibition [36]: inactive
- inhibition [37]: inactive
- inhibition [38]: inactive
- inhibition [39]: inactive
- inhibition [40]: inactive
- inhibition [41]: inactive
Structure (SMILES): Cc1cc(NS(C)(=O)=O)ccc1-n1c(CCC(=O)O)ccc1-c1ccc(-n2ccnc2)cc1
- IC50 (A549): > 150000 nM
